pIC50: −log10 of the molar value. The source made the active and inactive calls. The calls are words filed in the database; no cut-off is given here.
Tests used:
[1] = test system: B16-F10; assay: Antimetastatic activity against GFP-tagged mouse B16F10 cells isografted into syngeneic athymic Ncr nu/nu mouse assessed as decrease in number of B16F10 lung metastases at 10 mg/kg, ip administered twice weekly starting from day 8 post-tumor inoculation by hematoxylin-eosin staining; assay type: functional, organism-based; set-up: dose 10 mg/kg
[2] = test system: B16-F10; assay: Antitumor activity against GFP-tagged mouse B16F10 cells isografted into syngeneic athymic Ncr nu/nu mouse assessed as decrease in tumor growth rate at 10 mg/kg, ip administered twice weekly starting from day 8 post-tumor inoculation; assay type: functional, organism-based; set-up: dose 10 mg/kg
How it was run: (§1)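 Mice bearing subcutaneous GFP-tagged B16-F10 tumors; treatment began once most tumors were caliper-measurable (day 8) after random sorting into groups. Dosing 10 mg/kg IP every Monday AM and Thursday PM; sham animals received water. Tumor length, width and depth measured Mon/Wed/Fri; volume = L×W×D; growth rate by linear regression. n = 7–10.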

[3] = test system: B16-F10; assay: Antiangiogenic activity against GFP-tagged mouse B16F10 cells isografted into syngeneic athymic Ncr nu/nu mouse assessed as decrease in vascular density at 10 mg/kg, ip administered twice weekly starting from day 8 post-tumor inoculation; assay type: functional, organism-based; set-up: dose 10 mg/kg
[4] = test system: B16-F10; assay: Antitumor activity against GFP-tagged mouse B16F10 cells isografted into syngeneic athymic Ncr nu/nu mouse assessed as decrease in tumor volume at 10 mg/kg, ip administered twice weekly starting from day 8 post-tumor inoculation; assay type: functional, organism-based; set-up: dose 10 mg/kg; how it was run: as §1
[5] = target: T1, Vascular endothelial growth factor receptor 2 (Homo sapiens, UniProt P35968); assay type: cell-based, U-251
[6] = test system: A-431; assay: Cytotoxicity against human A431 cells overexpressing EGFR assessed as inhibition of cell proliferation treated for 12 hrs measured after 36 hrs by CYQUANT dye based assay; assay type: functional
[7] = test system: Chorioallantoic membrane; assay: Inhibition of VEGF165/bFGF-induced angiogenesis in chicken chorioallantoic membrane assessed a s decrease in number of vessels formed treated 8 hrs after VEGF/bFGF addition measured after 48 hrs by dissecting microscopic analysis; assay type: functional; settings: Gallus gallus
[8] = target: T2, Vascular endothelial growth factor receptor 1 (Homo sapiens, UniProt P17948); assay: Inhibition of VEGF-induced VEGFR1 phosphorylation in human A498 cells overexpressing Flt-1 pretreated for 60 mins prior to VEGF addition measured after 10 mins by phosphotyrosine ELISA cytoblot analysis; assay type: cell-based
[9] = target: Platelet-derived growth factor receptor beta (Homo sapiens, UniProt P09619); assay: Inhibition of PDGF-BB-induced PDGFR beta phosphorylation in human SF539 cells overexpressing PDGFR beta pretreated for 60 mins prior to PDGF-BB addition measured after 10 mins by phosphotyrosine ELISA cytoblot analysis; assay type: cell-based, SF-539
[10] = target: Epidermal growth factor receptor (Homo sapiens, UniProt P00533); assay type: cell-based, A-431;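 further: EGF-stimulated EGFR phosphorylation in human A431 cells, compound preincubation 60 min before EGF, phosphotyrosine ELISA cytoblot read 10 min after stimulation, inhibition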
[11] = test system: B16-F10; assay: Antimetastatic activity against GFP-tagged mouse B16F10 cells isografted into syngeneic athymic Ncr nu/nu mouse assessed as decrease in number of B16F10 lung metastases at […], ip administered twice weekly starting from day 8 post-tumor inoculation by hematoxylin-eosin staining; assay type: functional, organism-based
[12] = test system: Mus musculus; assay: Toxicity in Ncr nu/nu mouse assessed as body weight loss at […], ip administered twice weekly measured for 6 weeks by whole animal toxicity assay; assay type: organism-based; settings: in vivo, 1008 h
[13] = test system: Chorioallantoic membrane; assay: Ratio of semaxanib IC50 to compound IC50 for VEGF165/bFGF-induced angiogenesis in chicken chorioallantoic membrane by dissecting microscopic analysis; assay type: functional; settings: Gallus gallus
[14] = Toxicity in ip dosed Ncr nu/nu mouse assessed as maximum tolerated dose administered twice weekly by whole animal toxicity assay; assay type: organism-based; settings: in vivo
[15] = test system: B16-F10; assay: Antitumor activity against GFP-tagged mouse B16F10 cells isografted into syngeneic athymic Ncr nu/nu mouse assessed as decrease in tumor growth rate at […], ip administered twice weekly starting from day 8 post-tumor inoculation; assay type: functional, organism-based
[16] = test system: B16-F10; assay: Antiangiogenic activity against GFP-tagged mouse B16F10 cells isografted into syngeneic athymic Ncr nu/nu mouse assessed as decrease in vascular density at […], ip administered twice weekly starting from day 8 post-tumor inoculation; assay type: functional, organism-based
[17] = test system: Mus musculus; assay: Toxicity in Ncr nu/nu mouse assessed as body weight loss at 7.5 to 10 mg/kg, ip administered twice weekly measured for 6 weeks by whole animal toxicity assay; assay type: organism-based; set-up: dose 7.5-10 mg/kg, route intraperitoneal; settings: in vivo, 1008 h
[18] = test system: Mus musculus; assay: Toxicity in Ncr nu/nu mouse assessed as body weight loss at 15 to 20 mg/kg, ip administered twice weekly measured for 6 weeks by whole animal toxicity assay; assay type: organism-based; set-up: dose 15-20 mg/kg, route intraperitoneal; settings: in vivo, 1008 h
[19] = target: T1, Vascular endothelial growth factor receptor 2; assay: Ratio of compound IC50 to semaxanib IC50 for VEGF-induced VEGFR2 phosphorylation in human U251 cells overexpressing Flk-1 by phosphotyrosine ELISA cytoblot analysis; assay type: cell-based; settings: U-251
How it was run: (§2)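 Cells at 60–75% confluence serum-starved 18 h, then pretreated 60 min with serial compound dilutions starting at 10 before growth factor stimulation. Cells fixed 30 min at 60 °C, then 70% ethanol 30 min, blocked with 1% BSA in TBS 1 h, HRP-anti-phosphotyrosine overnight, luminol ELISA substrate; light emission imaged.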

[20] = test system: B16-F10; assay: Antitumor activity against GFP-tagged mouse B16F10 cells isografted into syngeneic athymic Ncr nu/nu mouse assessed as decrease in tumor volume at […], ip administered twice weekly starting from day 8 post-tumor inoculation; assay type: functional, organism-based
[21] = target: T2, Vascular endothelial growth factor receptor 1; assay: Ratio of compound IC50 to CB676475 IC50 for VEGF-induced VEGFR1 phosphorylation in human A498 cells overexpressing Flt-1 by phosphotyrosine ELISA cytoblot analysis; assay type: cell-based; how it was run: as §2
[22] = test system: Chorioallantoic membrane; assay: Ratio of compound IC50 to semaxanib IC50 for VEGF165/bFGF-induced angiogenesis in chicken chorioallantoic membrane by dissecting microscopic analysis; assay type: functional; settings: Gallus gallus
[23] = test system: A-431; assay: Ratio of cisplatin IC50 to compound IC50 for human A431 cells overexpressing EGFR by CYQUANT dye based assay

T2 sequence (P17948 whole entry): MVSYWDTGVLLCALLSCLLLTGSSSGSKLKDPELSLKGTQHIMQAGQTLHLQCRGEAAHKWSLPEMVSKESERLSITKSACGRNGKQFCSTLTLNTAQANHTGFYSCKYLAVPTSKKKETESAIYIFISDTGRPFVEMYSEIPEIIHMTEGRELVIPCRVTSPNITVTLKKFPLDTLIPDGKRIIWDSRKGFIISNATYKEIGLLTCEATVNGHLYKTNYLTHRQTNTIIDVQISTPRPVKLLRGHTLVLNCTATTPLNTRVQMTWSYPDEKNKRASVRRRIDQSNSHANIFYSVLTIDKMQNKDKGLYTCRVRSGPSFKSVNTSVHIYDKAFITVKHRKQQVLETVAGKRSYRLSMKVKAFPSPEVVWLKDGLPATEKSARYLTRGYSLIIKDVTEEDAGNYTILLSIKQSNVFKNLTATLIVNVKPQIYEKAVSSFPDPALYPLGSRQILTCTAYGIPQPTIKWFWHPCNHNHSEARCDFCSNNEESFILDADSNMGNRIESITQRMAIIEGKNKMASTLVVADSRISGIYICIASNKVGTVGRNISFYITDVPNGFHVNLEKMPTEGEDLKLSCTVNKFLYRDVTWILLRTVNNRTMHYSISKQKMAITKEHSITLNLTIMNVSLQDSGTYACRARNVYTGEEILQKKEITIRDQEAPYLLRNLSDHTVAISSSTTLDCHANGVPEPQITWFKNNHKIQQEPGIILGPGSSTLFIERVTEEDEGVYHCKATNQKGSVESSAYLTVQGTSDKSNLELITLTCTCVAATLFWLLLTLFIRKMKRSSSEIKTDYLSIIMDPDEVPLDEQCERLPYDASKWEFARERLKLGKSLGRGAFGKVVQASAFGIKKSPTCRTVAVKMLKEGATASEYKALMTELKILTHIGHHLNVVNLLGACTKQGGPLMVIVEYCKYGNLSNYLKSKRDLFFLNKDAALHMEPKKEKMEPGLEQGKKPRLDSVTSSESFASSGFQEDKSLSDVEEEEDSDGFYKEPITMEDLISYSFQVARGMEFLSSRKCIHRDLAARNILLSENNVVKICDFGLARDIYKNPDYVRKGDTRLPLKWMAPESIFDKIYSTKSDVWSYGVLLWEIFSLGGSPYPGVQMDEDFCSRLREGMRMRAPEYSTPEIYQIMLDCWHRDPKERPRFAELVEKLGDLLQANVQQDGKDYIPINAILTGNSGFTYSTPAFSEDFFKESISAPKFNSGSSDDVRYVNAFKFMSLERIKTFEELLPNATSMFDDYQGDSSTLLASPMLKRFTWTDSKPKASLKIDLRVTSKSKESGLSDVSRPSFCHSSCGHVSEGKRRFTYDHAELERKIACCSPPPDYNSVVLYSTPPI
Sequence of Platelet-derived growth factor receptor beta (P09619 whole entry): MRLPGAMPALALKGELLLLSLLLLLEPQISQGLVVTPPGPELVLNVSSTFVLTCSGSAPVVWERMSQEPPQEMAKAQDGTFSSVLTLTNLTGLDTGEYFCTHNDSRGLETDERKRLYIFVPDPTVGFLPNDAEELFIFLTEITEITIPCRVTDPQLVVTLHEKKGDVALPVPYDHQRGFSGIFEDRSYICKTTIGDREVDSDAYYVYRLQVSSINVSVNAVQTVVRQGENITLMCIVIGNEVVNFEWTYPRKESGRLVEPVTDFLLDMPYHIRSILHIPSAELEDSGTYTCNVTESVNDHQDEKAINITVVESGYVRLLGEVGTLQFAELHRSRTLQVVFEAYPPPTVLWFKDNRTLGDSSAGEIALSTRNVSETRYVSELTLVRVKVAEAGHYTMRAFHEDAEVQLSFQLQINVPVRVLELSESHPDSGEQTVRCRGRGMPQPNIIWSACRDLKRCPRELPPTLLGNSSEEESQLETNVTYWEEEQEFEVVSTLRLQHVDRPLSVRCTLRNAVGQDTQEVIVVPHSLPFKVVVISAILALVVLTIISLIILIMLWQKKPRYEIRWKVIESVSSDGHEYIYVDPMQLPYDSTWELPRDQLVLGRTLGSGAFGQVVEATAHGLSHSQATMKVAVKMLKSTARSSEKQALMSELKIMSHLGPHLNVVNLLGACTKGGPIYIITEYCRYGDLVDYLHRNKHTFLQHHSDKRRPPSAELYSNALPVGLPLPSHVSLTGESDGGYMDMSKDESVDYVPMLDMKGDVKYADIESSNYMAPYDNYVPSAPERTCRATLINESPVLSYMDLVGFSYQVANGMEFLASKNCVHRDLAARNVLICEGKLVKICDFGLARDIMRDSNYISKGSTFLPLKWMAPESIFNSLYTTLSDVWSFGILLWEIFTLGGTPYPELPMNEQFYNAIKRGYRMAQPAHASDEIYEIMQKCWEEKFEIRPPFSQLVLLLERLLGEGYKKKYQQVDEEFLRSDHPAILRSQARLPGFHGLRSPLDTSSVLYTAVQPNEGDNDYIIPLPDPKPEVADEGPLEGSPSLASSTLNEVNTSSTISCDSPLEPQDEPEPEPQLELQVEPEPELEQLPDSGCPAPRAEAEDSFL
T1 sequence (P35968 whole entry): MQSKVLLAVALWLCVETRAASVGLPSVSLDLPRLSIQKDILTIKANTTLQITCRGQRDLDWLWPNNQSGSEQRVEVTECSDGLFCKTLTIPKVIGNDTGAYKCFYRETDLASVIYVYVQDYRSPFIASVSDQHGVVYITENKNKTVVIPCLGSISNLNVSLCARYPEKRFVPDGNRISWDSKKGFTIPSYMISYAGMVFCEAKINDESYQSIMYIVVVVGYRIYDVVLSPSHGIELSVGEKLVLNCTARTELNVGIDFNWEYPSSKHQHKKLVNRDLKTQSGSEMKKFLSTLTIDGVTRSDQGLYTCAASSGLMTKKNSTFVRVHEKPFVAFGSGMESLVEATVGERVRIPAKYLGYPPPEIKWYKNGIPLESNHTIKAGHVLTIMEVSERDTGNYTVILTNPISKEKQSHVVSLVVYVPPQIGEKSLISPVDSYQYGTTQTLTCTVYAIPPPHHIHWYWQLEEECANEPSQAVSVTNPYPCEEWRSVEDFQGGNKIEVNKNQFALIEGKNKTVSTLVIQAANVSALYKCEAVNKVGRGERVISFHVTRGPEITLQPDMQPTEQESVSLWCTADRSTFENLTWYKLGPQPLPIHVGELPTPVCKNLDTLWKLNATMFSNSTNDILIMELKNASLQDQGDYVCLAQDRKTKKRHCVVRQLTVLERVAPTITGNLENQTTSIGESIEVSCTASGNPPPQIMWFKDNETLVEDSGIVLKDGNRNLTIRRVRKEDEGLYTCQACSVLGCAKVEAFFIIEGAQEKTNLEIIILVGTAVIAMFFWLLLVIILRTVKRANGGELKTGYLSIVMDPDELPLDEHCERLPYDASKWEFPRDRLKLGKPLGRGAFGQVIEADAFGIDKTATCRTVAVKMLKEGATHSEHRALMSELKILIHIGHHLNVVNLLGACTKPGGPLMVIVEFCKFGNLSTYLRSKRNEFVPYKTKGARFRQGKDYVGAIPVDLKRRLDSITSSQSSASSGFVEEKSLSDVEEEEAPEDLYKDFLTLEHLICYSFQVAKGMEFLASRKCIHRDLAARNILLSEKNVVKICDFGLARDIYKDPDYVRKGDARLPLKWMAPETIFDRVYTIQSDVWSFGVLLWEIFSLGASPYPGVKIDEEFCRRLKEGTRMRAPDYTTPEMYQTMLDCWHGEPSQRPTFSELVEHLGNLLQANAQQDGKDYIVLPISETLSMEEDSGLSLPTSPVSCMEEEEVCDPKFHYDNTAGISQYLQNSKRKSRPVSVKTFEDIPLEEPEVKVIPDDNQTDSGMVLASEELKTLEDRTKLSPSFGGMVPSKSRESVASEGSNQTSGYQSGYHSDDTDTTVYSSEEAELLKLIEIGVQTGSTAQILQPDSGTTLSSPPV
Sequence of Epidermal growth factor receptor (P00533 whole entry): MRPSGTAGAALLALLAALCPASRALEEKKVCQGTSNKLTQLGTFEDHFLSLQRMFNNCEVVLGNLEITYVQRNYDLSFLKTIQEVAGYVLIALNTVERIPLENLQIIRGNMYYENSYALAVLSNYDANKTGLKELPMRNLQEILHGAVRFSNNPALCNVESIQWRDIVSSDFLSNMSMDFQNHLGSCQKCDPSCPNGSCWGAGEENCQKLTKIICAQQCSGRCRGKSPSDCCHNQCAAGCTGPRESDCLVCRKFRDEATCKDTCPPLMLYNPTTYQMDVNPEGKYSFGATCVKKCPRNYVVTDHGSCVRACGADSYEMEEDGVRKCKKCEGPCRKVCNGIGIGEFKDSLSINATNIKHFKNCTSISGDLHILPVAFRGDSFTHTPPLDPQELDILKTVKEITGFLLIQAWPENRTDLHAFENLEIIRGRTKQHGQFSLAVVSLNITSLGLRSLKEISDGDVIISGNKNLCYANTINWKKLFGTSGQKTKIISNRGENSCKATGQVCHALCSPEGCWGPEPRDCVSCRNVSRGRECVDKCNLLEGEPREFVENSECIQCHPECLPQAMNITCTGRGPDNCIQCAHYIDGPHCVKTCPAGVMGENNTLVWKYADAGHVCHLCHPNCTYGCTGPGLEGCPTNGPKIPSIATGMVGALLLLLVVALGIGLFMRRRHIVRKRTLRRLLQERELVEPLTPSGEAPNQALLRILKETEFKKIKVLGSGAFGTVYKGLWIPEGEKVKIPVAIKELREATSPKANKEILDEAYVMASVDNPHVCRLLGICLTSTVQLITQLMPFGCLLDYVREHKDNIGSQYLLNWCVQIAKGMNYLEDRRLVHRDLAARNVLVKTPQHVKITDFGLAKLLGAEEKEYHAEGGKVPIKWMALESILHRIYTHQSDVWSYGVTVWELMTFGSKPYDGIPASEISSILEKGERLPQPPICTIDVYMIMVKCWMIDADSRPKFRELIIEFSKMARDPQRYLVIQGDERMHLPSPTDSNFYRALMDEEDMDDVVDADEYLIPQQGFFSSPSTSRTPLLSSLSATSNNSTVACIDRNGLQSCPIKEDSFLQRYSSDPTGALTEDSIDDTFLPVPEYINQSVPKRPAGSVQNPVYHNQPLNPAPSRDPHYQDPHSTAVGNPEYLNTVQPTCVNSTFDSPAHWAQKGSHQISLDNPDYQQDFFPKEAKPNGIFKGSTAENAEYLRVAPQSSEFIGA

Which inhibition [1] does the source give for `CN(Cc1cnc2nc(N)nc(N)c2n1)c1ccc(C(=O)N[C@@H](CCC(=O)O)C(=O)O)cc1` here?
The inhibition was “Active”.

What about the inhibition [2] of the same compound?
The inhibition was “Active”.

And the inhibition [3]?
Its inhibition is “Active”.

What about the inhibition [4] of the same compound?
Its inhibition is “Active”.

With `Nc1nc(Nc2ccc(F)c(Cl)c2)c2cc(CCc3ccccn3)[nH]c2n1` as the compound, how does the pIC50 [5] read?
Its pIC50 is < 3.70.

And the pIC50 [6]?
The pIC50 was 4.57.

What about the pIC50 [7] of the same compound?
Its pIC50 is 4.95.

What about the pIC50 [8] of the same compound?
Its pIC50 is < 3.70.

What about the pIC50 [9] of the same compound?
The pIC50 was < 3.30.

And the pIC50 [10]?
The pIC50 was 3.96.

With `Nc1nc(Nc2ccc(F)c(Br)c2)c2cc(CCc3ccccn3)[nH]c2n1` as the compound, how does the pIC50 [5] read?
Its pIC50 is 4.62.

And the pIC50 [6]?
Its pIC50 is 4.91.

And the inhibition [11]?
The inhibition was “Active”.

What about the Activity [12] of the same compound?
The Activity was 1%.

And the Ratio IC50 [13]?
The Ratio IC50 was 1.2.

And the pIC50 [7]?
Its pIC50 is 7.15.

And the MTD [14]?
Its MTD is 12.5 mg/kg.

What about the pIC50 [8] of the same compound?
The pIC50 was 4.03.

What about the pIC50 [9] of the same compound?
The pIC50 was < 3.30.

What about the pIC50 [10] of the same compound?
The pIC50 was 4.07.

And the inhibition [15]?
The inhibition was “Active”.

What about the inhibition [16] of the same compound?
The inhibition was “Active”.

And the Activity [17]?
The Activity was “Non-toxic”.

What about the Activity [18] of the same compound?
The Activity was “Toxic”.

What about the Ratio IC50 [19] of the same compound?
Its Ratio IC50 is 2.4.

And the inhibition [20]?
Its inhibition is “Active”.

What about the Ratio IC50 [21] of the same compound?
The Ratio IC50 was 5.

With `CC(C)(C)C(=O)Nc1nc(Nc2ccc(F)c(C(F)(F)F)c2)c2cc(CCc3ccccn3)[nH]c2n1` as the compound, how does the pIC50 [5] read?
Its pIC50 is 3.82.

And the pIC50 [6]?
The pIC50 was 5.72.

And the pIC50 [7]?
The pIC50 was 5.07.

And the pIC50 [8]?
Its pIC50 is 3.72.

And the pIC50 [9]?
The pIC50 was < 3.30.

And the pIC50 [10]?
The pIC50 was 4.57.

What about the Ratio IC50 [21] of the same compound?
Its Ratio IC50 is 5.

With `C#Cc1cccc(Nc2nc(NC(=O)C(C)(C)C)nc3[nH]c(CCc4ccccn4)cc23)c1` as the compound, how does the pIC50 [5] read?
The pIC50 was 3.90.

What about the pIC50 [6] of the same compound?
The pIC50 was 4.52.

And the pIC50 [7]?
The pIC50 was 5.49.

What about the pIC50 [8] of the same compound?
Its pIC50 is 3.81.

What about the pIC50 [9] of the same compound?
The pIC50 was 3.37.

And the pIC50 [10]?
Its pIC50 is < 3.70.

What about the Ratio IC50 [21] of the same compound?
The Ratio IC50 was 5.

With `CC(C)(C)C(=O)Nc1nc(Nc2ccc(F)c(Cl)c2)c2cc(CCc3ccccn3)[nH]c2n1` as the compound, how does the pIC50 [5] read?
Its pIC50 is 4.05.

What about the pIC50 [6] of the same compound?
The pIC50 was 5.59.

And the pIC50 [7]?
Its pIC50 is 5.70.

What about the pIC50 [8] of the same compound?
Its pIC50 is < 3.70.

What about the pIC50 [9] of the same compound?
Its pIC50 is < 3.30.

And the pIC50 [10]?
Its pIC50 is 4.79.

With `CC(C)(C)C(=O)Nc1nc(Nc2cccc(C(F)(F)F)c2)c2cc(CCc3ccccn3)[nH]c2n1` as the compound, how does the pIC50 [5] read?
The pIC50 was 4.78.

And the pIC50 [6]?
Its pIC50 is 5.54.

What about the pIC50 [7] of the same compound?
The pIC50 was 5.80.

What about the pIC50 [8] of the same compound?
Its pIC50 is 3.89.

What about the pIC50 [9] of the same compound?
Its pIC50 is < 3.30.

What about the pIC50 [10] of the same compound?
The pIC50 was 4.89.

What about the Ratio IC50 [19] of the same compound?
The Ratio IC50 was 1.5.

What about the Ratio IC50 [21] of the same compound?
The Ratio IC50 was 5.

Which Ratio IC50 [22] does the source give for `CC(C)(C)C(=O)Nc1nc(Nc2ccc(F)c(Br)c2)c2cc(CCc3ccccn3)[nH]c2n1` here?
Its Ratio IC50 is 10.

And the pIC50 [5]?
Its pIC50 is < 3.70.

And the pIC50 [6]?
Its pIC50 is 6.00.

What about the pIC50 [7] of the same compound?
Its pIC50 is 6.05.

What about the pIC50 [8] of the same compound?
The pIC50 was < 3.70.

And the pIC50 [9]?
Its pIC50 is 4.05.

And the pIC50 [10]?
The pIC50 was 5.27.

Which results are given for `Nc1nc(Nc2ccc(F)c(C(F)(F)F)c2)c2cc(CCc3ccccn3)[nH]c2n1`?
pIC50 [5]: 3.90; pIC50 [6]: 5.49; pIC50 [7]: 4.85; pIC50 [8]: < 3.70; pIC50 [9]: < 3.30; pIC50 [10]: 4.81

With `C#Cc1cccc(Nc2nc(N)nc3[nH]c(CCc4ccccn4)cc23)c1` as the compound, how does the pIC50 [5] read?
Its pIC50 is 4.36.

And the pIC50 [6]?
Its pIC50 is 6.05.

What about the “Ratio IC50” value [23] of the same compound?
The value was 8.

What about the pIC50 [7] of the same compound?
The pIC50 was 4.86.

And the pIC50 [8]?
The pIC50 was 3.99.

What about the pIC50 [9] of the same compound?
Its pIC50 is 3.48.

And the pIC50 [10]?
Its pIC50 is 4.70.

And the Ratio IC50 [21]?
Its Ratio IC50 is 5.

With `Nc1nc(Nc2cccc(Br)c2)c2cc(CCc3ccccn3)[nH]c2n1` as the compound, how does the pIC50 [5] read?
The pIC50 was 4.30.

What about the pIC50 [6] of the same compound?
The pIC50 was 4.71.

What about the pIC50 [7] of the same compound?
The pIC50 was 5.14.

And the pIC50 [8]?
The pIC50 was < 4.30.

And the pIC50 [9]?
Its pIC50 is 4.87.

Which results are given for `Nc1nc(Nc2cccc(C(F)(F)F)c2)c2cc(CCc3ccccn3)[nH]c2n1`?
pIC50 [5]: 4.78; pIC50 [6]: 5.47; pIC50 [7]: 5.96; pIC50 [8]: < 3.70; pIC50 [9]: < 3.30; pIC50 [10]: 4.71; Ratio IC50 [19]: 1.5

— ChEMBL document CHEMBL2331499, “N2-Trimethylacetyl substituted and unsubstituted-N4-phenylsubstituted-6-(2-pyridin-2-ylethyl)-7H-pyrrolo[2,3-d]pyrimidine-2,4-diamines: design, cellular receptor tyrosine kinase inhibitory activities and in vivo evaluation as antiangiogenic, antimetastatic and antitumor agents” (Bioorg Med Chem, 2013)
